From publication PMC2911241 (Letters in drug design & discovery, 2010) come the findings set out here.

The structures appear in SMILES notation.

Assay [1] relates to human chronic myelogenous K562 leukemia cells. Nature of the assay: Cell proliferation analysis, K562 cells. Format: cell-based. The settings on record: for IC50: Homo sapiens, K562, 24 h, read-out: IC50 K562. In short, it runs like this: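 K562 cells grown in RPMI 1640 with 10% FCS, 2 mM L-glutamine, […] and penicillin/streptomycin at 37°C, 5% CO2. DMSO stocks (1 mg/mL) diluted in medium. Cells (1×10^4/well) exposed to increasing concentrations for 24 h at 37°C, then counted electronically. IC50 is 50% growth inhibition vs untreated controls. Duplicate cultures per concentration, repeated experiments, mean ± SE.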

The test system of assay [2] is murine lymphocytic L1210 leukemia cells. Nature of the assay: Cell proliferation analysis, L1210 cells. Format: cell-based. The conditions noted are these: for IC50: Mus musculus, L1210, 24 h, read-out: IC50 L1210. In a few lines:
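Murine L1210 cells maintained at 1×10^6 cells/mL in RPMI 1640 with 10% FCS, 2 mM L-glutamine, […] and penicillin/streptomycin (37 °C, 5% CO2). DMSO stocks (1 mg/mL) diluted in medium. 1×10^4 cells/well exposed to increasing concentrations for 24 h at 37 °C; cell number/mL counted on a Coulter counter. IC50 relative to untreated controls, duplicate cultures per concentration, mean ± SE of ≥3 independent experiments.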

As for `COc1cc(C(=O)c2oc3ccccc3c2NC(C)=O)cc(OC)c1OC` [Compound 3a, N-[2-(3,4,5-Trimethoxybenzoyl)-1-benzofuran-3-yl]acetamide], the IC50 (in general, the midpoint of a concentration-inhibition curve) in assay [1] is above 100000 nM.

For the compound `COc1cc(C(=O)c2sc3c(C)cccc3c2NC(=O)CBr)cc(OC)c1OC` [Compound 3aa, 2-Bromo-N-[7-methyl-2-(3,4,5-trimethoxybenzoyl)-1-benzothien-3-yl]acetamide], in assay [1], the IC50 was 490 ± 80 nM.

For the compound `COc1cc(C(=O)c2sc3c(C)cccc3c2NC(=O)CI)cc(OC)c1OC` [Compound 3ab, 2-Iodo-N-[7-methyl-2-(3,4,5-trimethoxybenzoyl)-1-benzothien-3-yl]acetamide], the IC50 in assay [1] amounted to 550 ± 10 nM.

As for `COc1cc(C(=O)c2oc3ccccc3c2NC(=O)CCl)cc(OC)c1OC` [Compound 3b, 2-Chloro-N-[2-(3,4,5-trimethoxybenzoyl)-1-benzofuran-3-yl]acetamide], the concentration for half-maximal inhibition (IC50) in assay [1] amounted to 45800 ± 1500 nM.

For `COc1cc(C(=O)c2oc3ccccc3c2NC(=O)CBr)cc(OC)c1OC` [Compound 3c, 2-Bromo-N-[2-(3,4,5-trimethoxybenzoyl)-1-benzofuran-3-yl]acetamide], the IC50 in assay [1] was 12800 ± 510 nM; in assay [2], 4560 ± 640 nM.

As for `COc1cc(C(=O)c2oc3ccccc3c2NC(=O)CI)cc(OC)c1OC` [Compound 3d, 2-Iodo-N-[2-(3,4,5-trimethoxybenzoyl)-1-benzofuran-3-yl]acetamide], the IC50 in assay [1] stood at 2210 ± 90 nM. For the same compound, the “fold more potent than the bromine 3c” value in assay [1] (antiproliferative activity, K562 and L1210 cells) is on record as 6 fold.

For `COc1ccc2oc(C(=O)c3cc(OC)c(OC)c(OC)c3)c(NC(C)=O)c2c1` [Compound 3e, N-[5-Methoxy-2-(3,4,5-trimethoxybenzoyl)-1-benzofuran-3-yl]acetamide], in assay [1], the IC50 turned out to be 58100 ± 1300 nM.

Take `COc1ccc2oc(C(=O)c3cc(OC)c(OC)c(OC)c3)c(NC(=O)CCl)c2c1` [Compound 3f, 2-Chloro-N-[5-methoxy-2-(3,4,5-trimethoxy-benzoyl)-1-benzofuran-3-yl]acetamide]: the half-maximal inhibitory concentration (IC50) in assay [1] is 60900 ± 2400 nM.

In the case of `COc1ccc2oc(C(=O)c3cc(OC)c(OC)c(OC)c3)c(NC(=O)CBr)c2c1` [Compound 3g, 2-Bromo-N-[5-methoxy-2-(3,4,5-trimethoxybenzoyl)-1-benzofuran-3-yl]acetamide], in assay [1], the IC50 stood at 53400 ± 2600 nM.

With `COc1ccc2oc(C(=O)c3cc(OC)c(OC)c(OC)c3)c(NC(=O)CI)c2c1` [Compound 3h, 2-Iodo-N-[5-methoxy-2-(3,4,5-trimethoxybenzoyl)-1-benzofuran-3-yl]acetamide], the IC50 came to 49200 ± 1800 nM in assay [1] and 520 ± 30 nM in assay [2].

In the case of `COc1cc(C(=O)c2oc3c(OC)cccc3c2NC(C)=O)cc(OC)c1OC` [Compound 3m, N-[7-Methoxy-2-(3,4,5-trimethoxybenzoyl)-1-benzofuran-3-yl]acetamide], in assay [1], the IC50 amounted to 48100 ± 2600 nM.

`COc1cc(C(=O)c2oc3c(OC)cccc3c2NC(=O)CCl)cc(OC)c1OC` [Compound 3n, 2-Chloro-N-[7-methoxy-2-(3,4,5-trimethoxybenzoyl)-1-benzofuran-3-yl]acetamide]: in assay [1], the IC50 was found to be 82700 ± 5600 nM.

Take `COc1cc(C(=O)c2oc3c(OC)cccc3c2NC(=O)CBr)cc(OC)c1OC` [Compound 3o, 2-Bromo-N-[7-methoxy-2-(3,4,5-trimethoxybenzoyl)-1-benzofuran-3-yl]acetamide]: in assay [1], the IC50 was above 100000 nM.

In the case of `COc1cc(C(=O)c2oc3c(OC)cccc3c2NC(=O)CI)cc(OC)c1OC` [Compound 3p, 2-Iodo-N-[7-methoxy-2-(3,4,5-trimethoxybenzoyl)-1-benzofuran-3-yl]acetamide], the figures for the half-inhibitory concentration (IC50) in assay [1] and in assay [2] were 6960 ± 1120 nM and 42800 ± 3770 nM, respectively.

For `COc1cc(C(=O)c2sc3ccccc3c2NC(C)=O)cc(OC)c1OC` [Compound 3q, N-[2-(3,4,5-Trimethoxybenzoyl)-1-benzothien-3-yl] acetamide], in assay [1], the IC50 is 630 ± 40 nM.

For the compound `COc1cc(C(=O)c2sc3ccccc3c2NC(=O)CCl)cc(OC)c1OC` [Compound 3r, 2-Chloro-N-[2-(3,4,5-trimethoxybenzoyl)-1-benzothien-3-yl]acetamide], the IC50 in assay [1] amounted to 600 ± 20 nM.

Turning to `COc1cc(C(=O)c2sc3ccccc3c2NC(=O)CBr)cc(OC)c1OC` [Compound 3s, 2-Bromo-N-[2-(3,4,5-trimethoxybenzoyl)-1-benzothien-3-yl]acetamide], the IC50 in assay [1] was 610 ± 40 nM; in assay [2], 500 ± 10 nM.

`COc1cc(C(=O)c2sc3ccccc3c2NC(=O)CI)cc(OC)c1OC` [Compound 3t, 2-Iodo-N-[2-(3,4,5-trimethoxybenzoyl)-1-benzothien-3-yl]acetamide]: the figures for the IC50 in assay [1] and in assay [2] were 760 ± 20 nM and 580 ± 90 nM, respectively.

With `COc1cc(C(=O)c2sc3cc(C)ccc3c2NC(C)=O)cc(OC)c1OC` [Compound 3u, N-[6-Methyl-2-(3,4,5-trimethoxybenzoyl)-1-benzothien-3-yl]acetamide], the IC50 in assay [1] was determined as 700 ± 10 nM.

For the compound `COc1cc(C(=O)c2sc3cc(C)ccc3c2NC(=O)CCl)cc(OC)c1OC` [Compound 3v, 2-Chloro-N-[6-methyl-2-(3,4,5-trimethoxybenzoyl)-1-benzothien-3-yl]acetamide], in assay [1], the IC50 is 80 nM.

On to `COc1cc(C(=O)c2sc3cc(C)ccc3c2NC(=O)CBr)cc(OC)c1OC` [Compound 3w, 2-Bromo-N-[6-methyl-2-(3,4,5-trimethoxybenzoyl)-1-benzothien-3-yl]acetamide], for which, in assay [1], the IC50 is 500 ± 80 nM.

Take `COc1cc(C(=O)c2sc3cc(C)ccc3c2NC(=O)CI)cc(OC)c1OC` [Compound 3x, 2-Iodo-N-[6-methyl-2-(3,4,5-trimethoxybenzoyl)-1-benzothien-3-yl]acetamide]: the IC50 stood at 610 ± 10 nM in assay [1] and 440 ± 70 nM in assay [2].

Consider `COc1cc(C(=O)c2sc3c(C)cccc3c2NC(C)=O)cc(OC)c1OC` [Compound 3y, N-[7-Methyl-2-(3,4,5-trimethoxybenzoyl)-1-benzothien-3-yl]acetamide], for which the 50% inhibitory concentration (IC50) in assay [1] was found to be 32 nM.

Turning to `COc1cc(C(=O)c2sc3c(C)cccc3c2NC(=O)CCl)cc(OC)c1OC` [Compound 3z, 2-Chloro-N-[7-methyl-2-(3,4,5-trimethoxybenzoyl)-1-benzothien-3-yl]acetamide], the IC50 in assay [1] is 40 ± 20 nM; in assay [2], 50 nM.

On to `COc1cc(C(=O)c2oc3ccccc3c2NC(=O)CO[N+](=O)[O-])cc(OC)c1OC` [Compound 4a, 2-Oxo-2-{[2-(3,4,5-trimethoxybenzoyl)-1-benzofuran-3-yl]amino}ethyl nitrate], for which the IC50 in assay [1] came out at 31400 ± 1000 nM.

Regarding `COc1cc(C(=O)c2sc3ccccc3c2NC(=O)CO[N+](=O)[O-])cc(OC)c1OC` [Compound 4b, 2-Oxo-2-{[2-(3,4,5-trimethoxybenzoyl)-1-benzothien-3-yl]amino}ethyl nitrate], the IC50 in assay [1] was determined as 550 ± 50 nM.

Turning to `COc1cc(C(=O)c2sc3cc(C)ccc3c2NC(=O)CO[N+](=O)[O-])cc(OC)c1OC` [Compound 4c, 2-{[6-Methyl-2-(3,4,5-trimethoxybenzoyl)-1-benzothien-3-yl]amino}-2-oxoethyl nitrate], the IC50 was determined as 30 ± 20 nM in assay [1] and 280 ± 30 nM in assay [2]. The “fold increase in potency relative to 4b” value in assay [1] (against K562 cells) is listed as 20 fold.

Regarding `COc1cc(C(=O)c2sc3c(C)cccc3c2NC(=O)CO[N+](=O)[O-])cc(OC)c1OC` [Compound 4d, 2-{[7-Methyl-2-(3,4,5-trimethoxybenzoyl)-1-benzothien-3-yl]amino}-2-oxoethyl nitrate], the IC50 in assay [1] was found to be 50 ± 10 nM. The “fold more potent than 4c” value in assay [2] (against L1210 cells) is reported as “about 5 fold”.

On to `C=C(Br)C(=O)Nc1c(C(=O)c2cc(OC)c(OC)c(OC)c2)oc2ccccc12` [Compound 5a, 2-Bromo-N-[2-(3,4,5-trimethoxybenzoyl)-1-benzofuran-3-yl]acrylamide], for which the IC50 was 5100 ± 70 nM in assay [1] and 530 nM in assay [2]. In addition, the “fold more active than amino counterpart 2a” value in assay [2] (against L1210 cells) came to 60 fold.

In the case of `C=C(Br)C(=O)Nc1c(C(=O)c2cc(OC)c(OC)c(OC)c2)oc2ccc(OC)cc12` [Compound 5b, 2-Bromo-N-[5-methoxy-2-(3,4,5-trimethoxybenzoyl)-1-benzofuran-3-yl]acrylamide], the IC50 in assay [1] was above 100000 nM.

For the compound `C=C(Br)C(=O)Nc1c(C(=O)c2cc(OC)c(OC)c(OC)c2)oc2cc(OC)ccc12` [Compound 5c, 2-Bromo-N-[6-methoxy-2-(3,4,5-trimethoxybenzoyl)-1-benzofuran-3-yl]acrylamide], the IC50 in assay [1] amounted to 25900 ± 2300 nM.

In the case of `C=C(Br)C(=O)Nc1c(C(=O)c2cc(OC)c(OC)c(OC)c2)oc2c(OC)cccc12` [Compound 5d, 2-Bromo-N-[7-methoxy-2-(3,4,5-trimethoxybenzoyl)-1-benzofuran-3-yl]acrylamide], the IC50 in assay [1] is 55900 ± 4600 nM; in assay [2], 26800 ± 3200 nM.

On to `C=C(Br)C(=O)Nc1c(C(=O)c2cc(OC)c(OC)c(OC)c2)sc2ccccc12` [Compound 5e, 2-Bromo-N-[2-(3,4,5-trimethoxybenzoyl)-1-benzothien-3-yl]acrylamide], for which, in assay [1], the IC50 came out at 580 ± 30 nM.

`C=C(Br)C(=O)Nc1c(C(=O)c2cc(OC)c(OC)c(OC)c2)sc2cc(C)ccc12` [Compound 5f, 2-Bromo-N-[6-methyl-2-(3,4,5-trimethoxybenzoyl)-1-benzothien-3-yl]acrylamide]: the IC50 in assay [1] turned out to be 940 ± 60 nM; in assay [2], 59 nM.

`C=C(Br)C(=O)Nc1c(C(=O)c2cc(OC)c(OC)c(OC)c2)sc2c(C)cccc12` [Compound 5g, 2-Bromo-N-[7-methyl-2-(3,4,5-trimethoxybenzoyl)-1-benzothien-3-yl]acrylamide]: the half-inhibitory concentration (IC50) in assay [1] is 490 ± 30 nM.
